Reference: article PMC2901992 (Bioorganic & medicinal chemistry letters, 2010)
Read-outs that look alike come from different tables or passages of the source. One block for each compound: values may come before it.

Legend:
Bcr-Abl (wt) = Bcr-Abl (wt) (Homo sapiens, UniProt P00519+P11274); assay: Cellular antiproliferative activity on wtBcr-Abl-Ba/F3; assay type: cell-based; conditions: for Selectivity for Bcr-Abl dependent cellular growth: versus parental Ba/F3 cytotoxicity
Bcr-Abl (T315I) = Bcr-Abl (T315I) (Homo sapiens, UniProt P00519+P11274, T315I); assay: Cellular antiproliferative activity on mutant Bcr-Abl-T315I-Ba/F3; assay type: cell-based; conditions: for EC50: read-out: EC50 against T315I mutant; for Fold improvement relative to 3 against T315I mutant Bcr-Abl: relative to compound 3
In short: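 Ba/F3 cells transformed with wild-type or T315I Bcr-Abl were tested for antiproliferative activity, with parental Ba/F3 cells tested alongside. The value is an EC50 from the cellular assay.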

panel of 442 kinases [1] = assay: KINOMEscan kinase selectivity profiling; assay type: binding; conditions: 10 μM
panel of 442 kinases [2] = conditions: cited from earlier work
[3] = carbonyl group at the 6-position

SMILES: CCN1CCN(Cc2ccc(NC(=O)c3ccc(C)c(C#Cc4ccc(NC(C)=O)nc4)c3)cc2C(F)(F)F)CC1 [Compound 4]
Fold improvement relative to 3 against T315I mutant Bcr-Abl (Bcr-Abl (T315I)): ~8 fold

SMILES: CCN1CCN(Cc2ccc(NC(=O)c3ccc(C)c(C#Cc4cccnc4)c3)cc2C(F)(F)F)CC1 [Compound 3]
Selectivity for Bcr-Abl dependent cellular growth (Bcr-Abl (wt)): up to 1000 fold
Number of kinases with ambit score of less than 10% of the DMSO control (panel of 442 kinases [1]; panel of 442 kinases): 193 kinases
Selectivity score S10 (panel of 442 kinases [1]; panel of 442 kinases): 0.427

SMILES: CCN1CCN(Cc2ccc(NC(=O)c3ccc(C)c(C#Cc4ccc(C(=O)NC)nc4)c3)cc2C(F)(F)F)CC1 [Compound 6]
Fold less potent EC50 against wild-type Bcr-Abl (Bcr-Abl (wt); [3]): 6 fold
Fold less potent EC50 against T315I Bcr-Abl (Bcr-Abl (T315I); [3]): 6 fold

SMILES: CCN1CCN(Cc2ccc(NC(=O)c3ccc(C)c(C#Cc4ccc(NC(=O)C5CC5)nc4)c3)cc2C(F)(F)F)CC1 [Compound 5]
Fold improvement relative to 3 against T315I mutant Bcr-Abl (Bcr-Abl (T315I)): ~8 fold

SMILES: CCN1CCN(Cc2ccc(NC(=O)c3cccc(-c4ccc5nc(NC(=O)C6CC6)sc5n4)c3)cc2C(F)(F)F)CC1 [HG-7-85-01]
Selectivity score S10 (panel of 442 kinases [2]): 0.056

The next lines start with results.

EC50 (Bcr-Abl (T315I)): < 100 nM
Number of kinases with ambit score of less than 10% of the DMSO control (panel of 442 kinases [1]; panel of 442 kinases): 203 kinases
Ambit score of kinase hits (% of the DMSO control) (panel of 442 kinases [1]; hits: ABL, ARG, BLK, PITSLRE, CRIK, FMS/CSFR, DDR1, EphA8, FGFR4, HPK1, JNK2, KIT, LOK, LYN, GCK, MUSK, MYO3B, p38α, p38β, PDGFRα, PDGFRβ, RET, RIPK1, SRC, TAO1, TAO2, TAO3, TIE2): < 0.1%
SMILES: CCN1CCN(Cc2ccc(NC(=O)c3ccc(C)c(C#Cc4cnc5[nH]ccc5c4)c3)cc2C(F)(F)F)CC1 [Compound 12]
Selectivity for Bcr-Abl dependent cellular growth (Bcr-Abl (wt)): up to 1000 fold

EC50 (Bcr-Abl (T315I)): < 100 nM
SMILES: CCN1CCN(Cc2ccc(NC(=O)c3ccc(C)c(C#Cc4cnc5[nH]cnc5c4)c3)cc2C(F)(F)F)CC1 [Compound 14]
